Compounds with a hit are over-represented: about 2% of the library has one in this group of screens.
XiGFP reactiv: X-chromosome reactivation activator; 360,000 tested, 0.055% active; activation, % at 7.58 µM; XiGFP mouse fibroblasts, % GFP-positive cells imaging, 3 d; cells co-treated with 5-aza-dC sensitizer; scaled so ellipticine positive control = 100%;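 active = mean normalized replicate activation at least 10% and every replicate at or above 10%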
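System: SV40-immortalized XiGFP fibroblast cells, line 68-5-11 / Incubation: 3-day compound exposure, then 15 min fixation at room temperature / Compound: single concentration per compound, delivered by pin transfer / Buffer or medium: DMEM plus 5-aza-dC sensitizer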
rRNA inh HTS: selective bacterial rRNA inhibition in E. coli; E. coli WT GFP vs humanized-ribosome RFP mutants, fluorescence, 24 h; active compounds read low; DMSO median 0, no signal -100; GFP signal change (wild-type ribosome), % (no concentration beside the values); 350,000 tested, 1.6% active; AID 720706;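 active = significant combined selectivity score with lowered wild-type GFP, culture density cut under 30%, mutant RFP and density less affected; inactive = any of these conditions unmet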
E-sel inducer: E-selectin induction on HUVECs; P16581; HUVEC E-selectin immunofluorescence imaging; normalized: neutral wells 0, TNF-alpha wells 100; activation, % at 7.58 µM; 260,000 tested, 0.37% active;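 active = mean E-selectin-positive cell signal at least 10% of the positive control, reached in at least 60% of replicates, without over 20% cell loss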
Target sequence (P16581 whole entry, looked up): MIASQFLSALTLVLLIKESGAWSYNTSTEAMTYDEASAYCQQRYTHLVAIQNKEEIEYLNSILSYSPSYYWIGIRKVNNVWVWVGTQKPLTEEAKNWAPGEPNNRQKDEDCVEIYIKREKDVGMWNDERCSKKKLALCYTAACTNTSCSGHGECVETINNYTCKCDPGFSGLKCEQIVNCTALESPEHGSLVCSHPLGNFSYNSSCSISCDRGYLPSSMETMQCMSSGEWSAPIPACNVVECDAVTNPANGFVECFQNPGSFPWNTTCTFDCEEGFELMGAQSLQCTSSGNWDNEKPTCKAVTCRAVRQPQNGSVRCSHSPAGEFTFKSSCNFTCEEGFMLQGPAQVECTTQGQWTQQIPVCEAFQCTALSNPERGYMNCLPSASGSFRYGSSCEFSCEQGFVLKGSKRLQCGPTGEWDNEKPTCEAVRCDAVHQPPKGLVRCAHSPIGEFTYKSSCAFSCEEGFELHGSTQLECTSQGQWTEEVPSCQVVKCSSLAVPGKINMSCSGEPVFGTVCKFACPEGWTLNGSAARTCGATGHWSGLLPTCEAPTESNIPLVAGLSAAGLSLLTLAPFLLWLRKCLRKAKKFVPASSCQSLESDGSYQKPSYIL
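Material: HUVEC primary endothelial cells; Amount: 3,000 cells per well; Dosing: single concentration; Medium: EGM-2 growth medium on 0.1% gelatin-coated wells; Read-out basis: percent E-selectin-positive cells; Signal: immunofluorescence imaging; Control set: TNF-alpha, DMSO.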
RAD54 branch: RAD54 (human) branch migration inhibition; AID 602329; RAD54 Holliday junction branch migration, FAM/BHQ fluorescence; 360,000 tested, 0.14% active; Q92698; inhibition, % at 10.4 µM;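 active = mean normalized replicate activity at least 40 and at least half of replicates scoring 40 or more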;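 note: inhibitors cause a drop in the FAM fluorescence signal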
PglD inh: inhibitors of Campylobacter jejuni PglD acetyltransferase | inhibition, % at 12.5 µM | 360,000 tested, 0.098% active | purified PglD enzyme, DTNB colorimetric CoA detection; in the data active = inhibition above about 16%, passing the limit was not always enough
RAD52 anneal inh: inhibitors of human RAD52 DNA annealing; AID 651710; inhibition, % at 18.7 µM; recombinant RAD52 DNA annealing, FRET fluorescence; 360,000 tested, 0.46% active; P43351;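 active = every replicate showing at least 50% inhibition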
Hits are given with their value; - = inactive; . = no result shown.

SMILES | XiGFP reactiv | rRNA inh HTS | E-sel inducer | RAD54 branch | PglD inh | RAD52 anneal inh
Cc1cccc(NC(=S)N/N=C/c2cccc(O)c2)c1C | - | -23.5 | - | - | - | -
O=C(NC(O)C(=O)c1ccccc1)c1cccs1 (stereo unspecified) | - | - | . | - | - | -
COc1cccc(C=C2Cc3ccccc3C2=O)c1 | - | -16.7 | - | . | . | -
COCC#Cc1ccc2c(c1)O[C@@H](CN(C)CC1CCCC1)[C@H](C)CN([C@@H](C)CO)S2(=O)=O | - | - | - | - | - | -
CCC(=O)OCCNc1cc(Sc2nc3ccccc3[nH]2)c2nonc2c1[N+](=O)[O-] | 16 | . | . | . | . | .
C[C@H](CO)N1C[C@H](C)[C@H](CN(C)C(=O)Nc2ccc3c(c2)OCO3)Oc2ccc(NC(=O)CCCCCC(=O)Nc3ccccc3N)cc2CC1=O | - | - | 392 | - | - | -
COc1ccc(NC(=S)Nc2ccc(C)c(Cl)c2)cc1OC | - | - | - | - | - | -
O=C(CN1CCN(c2ncccn2)CC1)N(Cc1ccccc1)c1ccc(F)cc1 | . | -34.8 | . | - | - | -
CC(=O)c1cccc(NC(=O)c2cccc(NC(=O)c3ccco3)c2)c1 | - | - | . | - | - | -
O=C(CSc1nc2cc(Cl)ccc2s1)c1ccco1 | . | -21 | . | - | - | -
CCn1c(SCc2ccc(Cl)cc2)nc2nc3c(cc2c1=O)CCCC3 | - | -22.2 | . | - | - | -
COc1ccc(NC(=O)Nc2ccc3c(c2)C(=O)N([C@H](C)CO)C[C@H](C)[C@H](CN(C)Cc2ccccc2)OCCCC[C@H](C)O3)cc1 | - | - | - | - | - | 54
COCCOC(=O)c1c(C)n(C)c2ccc(OC(=O)c3c(OC)cccc3OC)cc12 | - | - | - | - | - | -
COc1cc(/C=C/C(=O)c2ccccc2O)cc(OC)c1OC | . | -16.9 | . | - | - | -
Cc1ccc(C)c(-n2nnnc2SCC(=O)c2ccc3c(c2)NC(=O)CO3)c1 | . | . | . | - | - | .
C[C@H]1CN([C@@H](C)CO)S(=O)(=O)c2ccc(C#CC3(O)CCCC3)cc2O[C@H]1CN(C)C(=O)c1ccncc1 | - | - | - | - | - | -
Cc1c(Cc2ccccc2)c(=O)oc2c(C)c(OC(C)C(=O)NCC3CCC(C(=O)O)CC3)ccc12 (stereo unspecified) | . | -21 | . | - | - | -
CCC(=O)Nc1ccc2c(c1)C(=O)N(C)C[C@H](OC)[C@H](C)CN(C(=O)c1ccncc1)[C@@H](C)CO2 | - | - | - | - | - | -
CN(C)S(=O)(=O)c1cccc(NC(=O)COc2ccc(C(=O)c3ccccc3)cc2)c1 | - | - | - | . | . | -
CO[C@@H]1CN(C)C(=O)c2cc(NC(=O)NC(C)C)ccc2OC[C@@H](C)N(Cc2ccccc2)C[C@H]1C | - | - | - | - | - | -
CCNC(=O)[C@H]1[C@H](CO)[C@H]2Cn3c(ccc(-c4ccccc4)c3=O)[C@H]2N1Cc1cccnc1 | - | - | - | - | - | -
Cc1nc2c(-c3ccc(F)cc3)c(C)[nH]n2c(=O)c1Cl | - | -23.1 | . | - | - | -
COc1ccc(NC(=O)N[C@@H]2CC[C@@H](CCNC(=O)c3ccccc3F)O[C@H]2CO)cc1 | - | - | - | - | - | -
CCCc1cn(CC[C@H]2CC[C@H](NC(=O)Nc3ccccc3F)[C@@H](CO)O2)nn1 | - | - | - | - | - | -
CCNC(=S)SCCOc1ccccc1C | - | -33.9 | - | - | - | -
O=C(NC1CCC1)[C@@H]1[C@@H](CO)[C@@H]2Cn3c(ccc(-c4cccc(F)c4)c3=O)[C@H]1N2Cc1cocn1 | - | - | - | - | - | -
CCc1nc2ccc(C(=O)NCCCN(C)C)cn2c1N(C)Cc1ccc(OC)cc1 | - | - | - | - | - | -
CCC(=O)OCCNc1cc(Sc2nc3ccccc3s2)c2nonc2c1[N+](=O)[O-] | . | . | . | - | - | .
Cc1csc(SC(C)c2nc3scc(-c4ccccc4)c3c(=O)[nH]2)n1 (stereo unspecified) | - | -24 | - | . | . | -
Cc1ccc(/C=C/C(=O)O)cc1S(=O)(=O)N1CCc2ccccc21 | - | -32.4 | - | - | - | -
